# Measurements from ChEMBL document CHEMBL1140177 (J Med Chem, 2008).
# How the values were obtained:
# [1] = molecular target: Human immunodeficiency virus type 1 reverse transcriptase (Human immunodeficiency virus 1, UniProt Q72547, Y181C); assay: Inhibition of HIV1 RT polymerase Y181C mutant by SPA
# [2] = system: Human immunodeficiency virus 1; assay: Antiviral activity against wild type HIV1 infected in human MT4 cells after 72 hrs in presence of 10% fetal bovine serum; type: functional; conditions: Human immunodeficiency virus 1, MT4, 72 h; read-out: CIC95
# Method in brief: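 MT-4 human T-lymphoid cells in RPMI 1640 with 10% FBS. CIC95 is the concentration that inhibits viral spread by >95%. Values are either geometric means of two determinations or given with standard deviations for n > 3 or n > 50.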
# [3] = system: Human immunodeficiency virus 1; assay: Antiviral activity against HIV1 with reverse transcriptase K103N mutant infected in human MT4 cells after 72 hrs in presence of 10% fetal bovine serum; type: functional; conditions: Human immunodeficiency virus 1, MT4, 72 h; read-out: CIC95
# Method in brief: (§1)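 Mutant HIV-1 spread was assayed in MT-4 human T-lymphoid cells kept in RPMI 1640 with 10% FBS. CIC95 is the concentration that inhibits viral spread by >95%. Values are geometric means of two determinations, or mean with standard deviation where n > 3. Cytotoxicity was checked up to an assay limit of 8.3 µM.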
# [4] = molecular target: Human immunodeficiency virus type 1 reverse transcriptase (Human immunodeficiency virus 1, UniProt Q72547, K103N); assay: Inhibition of HIV1 RT polymerase K103N mutant by SPA
# [5] = molecular target: Human immunodeficiency virus type 1 reverse transcriptase (Human immunodeficiency virus 1, UniProt Q72547); assay: Inhibition of wild type HIV1 RT polymerase by SPA
# [6] = system: Human immunodeficiency virus 1; assay: Antiviral activity against wild type HIV1 infected in human MT4 cells after 72 hrs in presence of 50% normal human serum; type: functional; conditions: Human immunodeficiency virus 1, MT4, 72 h; read-out: CIC95
# Method in brief: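 MT-4 human T-lymphoid cells in RPMI 1640 with 50% NHS. CIC95 is the concentration that inhibits viral spread by >95%. Values are either geometric means of two determinations or given with standard deviations for n > 3 or n > 50.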
# [7] = system: Human immunodeficiency virus 1; assay: Antiviral activity against HIV1 with reverse transcriptase Y181C mutant infected in human MT4 cells after 72 hrs in presence of 10% fetal bovine serum; type: functional; conditions: Human immunodeficiency virus 1, MT4, 72 h; read-out: CIC95; method in brief: as §1
# [8] = system: Human immunodeficiency virus 1; assay: Antiviral activity against HIV1 with reverse transcriptase G190S mutant in presence of 40% normal human serum; type: functional, organism-based
# Canis familiaris [9] = species: Canis familiaris; assay: Toxicity in cardiovascular dog model assessed as effect on blood pressure; type: organism-based, Canis lupus familiaris; conditions: in vivo
# Method in brief: (§2)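 Conscious dog cardiovascular model, with QTc, heart rate and blood pressure monitored at plasma levels up to 55 µM.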
# [10] = Oral bioavailability in Beagle dog at 10 mg/kg; type: ADME, organism-based, Canis lupus familiaris; conditions: in vivo
# Method in brief: (§3)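 Three beagle dogs, averaged. Oral dose 10 mpk in 0.5% methocel; intravenous dose 2 mpk in DMSO. Individual values within 25% of mean.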
# [11] = system: Human immunodeficiency virus 1; assay: Antiviral activity against HIV1 with reverse transcriptase Y181C mutant in presence of 40% normal human serum; type: functional, organism-based
# [12] = system: Human immunodeficiency virus 1; assay: Antiviral activity against HIV1 with reverse transcriptase K103N/P225H mutant in presence of 40% normal human serum; type: functional, organism-based
# [13] = system: Human immunodeficiency virus 1; assay: Antiviral activity against HIV1 with reverse transcriptase F227L mutant in presence of 40% normal human serum; type: functional, organism-based
# [14] = Clearance in Beagle dog at 10 mg/kg, po and 2 mg/kg, iv; type: ADME, organism-based, Canis lupus familiaris; conditions: in vivo; method in brief: as §3
# [15] = system: Human immunodeficiency virus 1; assay: Antiviral activity against HIV1 with reverse transcriptase K103N/Y181C mutant in presence of 40% normal human serum; type: functional, organism-based
# Canis familiaris [16] = assay: Half life in Beagle dog at 10 mg/kg, po and 2 mg/kg, iv; type: ADME, organism-based, Canis lupus familiaris; conditions: in vivo; method in brief: as §3
# [17] = AUC in Sprague-Dawley rat at 10 mg/kg, po; type: ADME, organism-based; parameters: dose 10 mg/kg, route oral; conditions: plasma
# [18] = Volume of distribution in Beagle dog at 10 mg/kg, po and 2 mg/kg, iv; type: ADME, organism-based, Canis lupus familiaris; conditions: in vivo; method in brief: as §3
# [19] = system: Human immunodeficiency virus 1; assay: Antiviral activity against HIV1 with reverse transcriptase K103N/Y181C/G190A mutant in presence of 40% normal human serum; type: functional, organism-based
# Canis familiaris [20] = species: Canis familiaris; assay: Toxicity in cardiovascular dog model assessed as effect on heart rate; type: organism-based, Canis lupus familiaris; conditions: in vivo; method in brief: as §2
# [21] = Oral bioavailability in Sprague-Dawley rat at 10 mg/kg; type: ADME, organism-based; conditions: in vivo
# Rattus norvegicus = assay: Half life in Sprague-Dawley rat at 10 mg/kg, po and 3 mg/kg, iv; type: ADME, organism-based; conditions: in vivo
# Method in brief: (§4)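 Three Sprague-Dawley rats, averaged. Oral dose 10 mpk in 0.5% methocel; intravenous dose 3 mpk in DMSO. Individual values within 25% of mean.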
# [22] = Clearance in rhesus monkey at 10 mg/kg, po and 2 mg/kg, iv; type: ADME, organism-based, Macaca mulatta; conditions: in vivo
# [23] = system: Human immunodeficiency virus 1; assay: Antiviral activity against HIV1 with reverse transcriptase Y188L mutant in presence of 40% normal human serum; type: functional, organism-based
# [24] = system: Human immunodeficiency virus 1; assay: Antiviral activity against HIV1 with reverse transcriptase G190A mutant in presence of 40% normal human serum; type: functional, organism-based
# [25] = system: Human immunodeficiency virus 1; assay: Antiviral activity against HIV1 with reverse transcriptase V179E mutant in presence of 40% normal human serum; type: functional, organism-based
# [26] = system: Human immunodeficiency virus 1; assay: Antiviral activity against HIV1 with reverse transcriptase L100I mutant in presence of 40% normal human serum; type: functional, organism-based
# [27] = system: Human immunodeficiency virus 1; assay: Antiviral activity against HIV1 with reverse transcriptase K103N/V179E mutant in presence of 40% normal human serum; type: functional, organism-based
# [28] = system: Human immunodeficiency virus 1; assay: Antiviral activity against HIV1 with reverse transcriptase K103N/G190A mutant in presence of 40% normal human serum; type: functional, organism-based
# [29] = system: Human immunodeficiency virus 1; assay: Antiviral activity against HIV1 with reverse transcriptase V106A mutant in presence of 40% normal human serum; type: functional, organism-based
# [30] = system: Human immunodeficiency virus 1; assay: Antiviral activity against wild type HIV1 in presence of 40% normal human serum; type: functional, organism-based
# Method in brief: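 Monogram Bioscience PhenoScreen cell-culture assay run with 40% NHS. […] Value is the geometric mean of n = 2.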
# [31] = system: Human immunodeficiency virus 1; assay: Antiviral activity against HIV1 with reverse transcriptase P236L mutant in presence of 40% normal human serum; type: functional, organism-based
# [32] = Oral bioavailability in rhesus monkey at 10 mg/kg; type: ADME, organism-based, Macaca mulatta; conditions: in vivo
# [33] = Solubility at pH 2; type: physicochemical; conditions: buffer
# Canis familiaris [34] = species: Canis familiaris; assay: Toxicity in cardiovascular dog model assessed as effect on QTc intervals; type: organism-based, Canis lupus familiaris, Heart; conditions: in vivo; method in brief: as §2
# [35] = AUC in Beagle dog at 10 mg/kg, po; type: ADME, organism-based, Canis lupus familiaris; parameters: dose 10 mg/kg, route oral; conditions: plasma; method in brief: as §3
# [36] = system: Human immunodeficiency virus 1; assay: Antiviral activity against HIV1 with reverse transcriptase Y181C/G190A mutant in presence of 40% normal human serum; type: functional, organism-based
# [37] = system: Human immunodeficiency virus 1; assay: Antiviral activity against HIV1 with reverse transcriptase K103N mutant in presence of 40% normal human serum; type: functional, organism-based
# [38] = AUC in rhesus monkey at 10 mg/kg, po; type: ADME, organism-based, Macaca mulatta; parameters: dose 10 mg/kg, route oral; conditions: plasma
# [39] = system: Human immunodeficiency virus 1; assay: Antiviral activity against HIV1 with reverse transcriptase K101E/G190A mutant in presence of 40% normal human serum; type: functional, organism-based
# [40] = Clearance in Sprague-Dawley rat at 10 mg/kg, po and 3 mg/kg, iv; type: ADME, organism-based; conditions: in vivo; method in brief: as §4
# [41] = Volume of distribution in rhesus monkey at 10 mg/kg, po and 2 mg/kg, iv; type: ADME, organism-based, Macaca mulatta; conditions: in vivo
# [42] = Volume of distribution in Sprague-Dawley rat at 10 mg/kg, po and 3 mg/kg, iv; type: ADME, organism-based; conditions: in vivo; method in brief: as §4
structure (smiles),measurement,setting,value
N#Cc1cc(Cl)cc(Oc2cc(OCc3n[nH]c4cccnc34)ccc2Cl)c1,IC50,[1],0.74 µM
same,IC95,[2],0.307 µM
same,IC95,[3],2.77 µM
same,IC50,[4],0.04 µM
same,IC50,[5],0.0036 µM
same,IC95,[6],0.922 µM
O=C1Nc2ccc(Cl)cc2[C@@](C#CC2CC2)(C(F)(F)F)O1 [EFAVIRENZ],IC95,[7],0.087 µM
same,IC95,[2],0.0046 µM
same,IC95,[3],0.245 µM
same,IC95,[6],0.042 µM
N#Cc1cc(Cl)cc(Oc2cc(OCc3n[nH]c4nc(N)ccc34)ccc2Cl)c1,IC50,[8],0.0076 µM
same,IC95,[7],0.019 µM
same,Activity,Canis familiaris [9],Non-toxic
same,bioavailability,[10],47%
same,IC50,[11],0.0056 µM
same,IC50,[12],0.0012 µM
same,IC50,[13],0.0007 µM
same,clearance,[14],0.348 L/h/kg
same,IC50,[15],0.084 µM
same,t1/2,Canis familiaris [16],3.9 h
same,AUC,[17],22.7 µM·h
same,Vd,[18],1.7 L/kg
same,IC50,[19],0.0983 µM
same,Activity,Canis familiaris [20],Non-toxic
same,bioavailability,[21],52%
same,t1/2,Rattus norvegicus,3.5 h
same,clearance,[22],0.948 L/h/kg
same,IC50,[23],> 1 µM
same,IC50,[24],0.0015 µM
same,IC50,[25],0.005 µM
same,IC50,[26],0.0018 µM
same,IC50,[27],0.0096 µM
same,IC50,[28],0.0096 µM
same,IC50,[29],0.147 µM
same,IC50,[30],0.00135 µM
same,IC50,[31],0.0042 µM
same,bioavailability,[32],1%
same,IC95,[2],0.0084 µM
same,solubility,[33],0.01 mg/mL
same,IC95,[3],0.0114 µM
same,Activity,Canis familiaris [34],Non-toxic
same,AUC,[35],31.3 µM·h
same,IC50,[36],0.0148 µM
same,IC50,[37],0.0044 µM
same,AUC,[38],0.3 µM·h
same,IC50,[39],0.0101 µM
same,clearance,[40],0.54 L/h/kg
same,Vd,[41],1.9 L/kg
same,Vd,[42],2 L/kg
same,IC95,[6],0.034 µM
N#Cc1cc(Cl)cc(Oc2cc(OCc3n[nH]c4cnccc34)ccc2Cl)c1,IC95,[7],0.031 µM
same,IC50,[1],0.0039 µM
same,IC95,[2],0.0108 µM
same,IC95,[3],0.0342 µM
same,IC50,[4],0.0013 µM
same,IC50,[5],0.0008 µM
same,IC95,[6],0.034 µM
